# Measured values of several laboratories.
# Lines come from different studies, so protocols differ.
# Target: Casein kinase I isoform epsilon (CSNK1E, Homo sapiens, UniProt P49674)
Structure (SMILES),observed,mode,technique,tested at,endpoint,result
Cc1ccc(NC(=O)c2ccnc(C(F)(F)F)c2)cc1-c1cc(OCCO)nc(N2CCOCC2)c1,binding,,competition with immobilised ligand,1 µM,remaining binding,100%
CO[C@@H]1[C@H](N(C)C(=O)c2ccccc2)C[C@H]2O[C@]1(C)n1c3ccccc3c3c4c(c5c6ccccc6n2c5c31)C(=O)NC4,enzyme activity,inhibitor,,1 µM,inhibition,0%
CC(=O)ON=C1C=CC(=C(C#N)c2ccccc2)C=C1,enzyme activity,inhibitor,ADP detection,20 µM,activity vs control,60%
C=CC(=O)N1CCC[C@@H](n2nc(-c3ccc(Oc4ccccc4)cc3)c3c(N)ncnc32)C1,enzyme activity,inhibitor,,1 µM,inhibition,65%
C1=C/COCc2cc(ccc2OCCN2CCCC2)Nc2nccc(n2)-c2cccc(c2)COC/1,binding,,,0.1 µM,remaining binding,99%
CCCCC(=O)Nc1ccc(-c2ccc3ncn(CCC)c(=O)c3c2)cn1,binding,,competition with immobilised ligand,0.5 µM,remaining binding,82%
CN1CCN(C(=O)c2ccc(NC(=O)Nc3ccc(N(C)c4ccnc(Nc5ccc(CS(C)(=O)=O)cc5)n4)cc3)cc2)CC1,binding,,competition with immobilised ligand,1 µM,remaining binding,75%
C#Cc1cc(-c2cc(Nc3nc(N[C@@H](C)c4ccc(F)cn4)ncc3Cl)n[nH]2)ccc1C=O,enzyme activity,inhibitor,,0.2 µM,inhibition,4.66%
